Each block holds one molecule with its values, some of them ahead of it. The source made the active and inactive calls.
Assays:
[1] = test system: Human immunodeficiency virus 1; assay: (§1) Antiviral activity against HIV1 12231 harboring non-nucleoside reverse transcriptase 103N/179F/181C mutant infected in human TZM-bl cells infected with supernatants from virus-infected human MT2 cells treated with compound for 72 hrs assessed as reduction in viral replication after 48 hrs by bright Glo-luciferase reporter gene assay; type: functional, organism-based; conditions: Human immunodeficiency virus 1, 12231
Outline: (§2)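 BiCycle assay: MT-2 cells infected with a drug-resistant HIV-1 strain in the presence of compound dilutions. Virus produced in this first round is then measured by infecting TZM-bl cells. The readout is IC50.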

[2] = test system: Human immunodeficiency virus 1; assay: Selectivity ratio of IC50 for HIV1 11808 harboring protease L10F/K20T/V32I/L33F/I54V/G73S/I84V/L89V/L90M mutant infected in human MT2 cells to IC50 for HIV1 NL4-3 infected in human MT2 cells; type: functional
Outline: (§3)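 Fold change is the IC50 against the resistant strain divided by the IC50 against the wild-type NL4–3 reference. Both IC50 values come from the BiCycle assay (MT-2 infection, then TZM-bl readout of progeny virus).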

[3] = test system: Human immunodeficiency virus 1; assay: as §1, with “12465” for “12231”, “protease M46I/I54V/Q58E/T74P/V82L/L90M” for “non-nucleoside reverse transcriptase 103N/179F/181C”; type: functional, organism-based; conditions: Human immunodeficiency virus 1, 12465; outline: as §2
[4] = test system: Human immunodeficiency virus 1; assay: Selectivity ratio of IC50 for HIV1 12465 harboring protease M46I/I54V/Q58E/T74P/V82L/L90M mutant infected in human MT2 cells to IC50 for HIV1 NL4-3 infected in human MT2 cells; type: functional; outline: as §3
[5] = test system: Human immunodeficiency virus 1; assay: as §1, with “7400” for “12231”, “nucleoside” for “non-nucleoside”, “M41L/D67N/M184V/L210W/T215Y” for “103N/179F/181C”; type: functional, organism-based; conditions: Human immunodeficiency virus 1, 7400; outline: as §2
[6] = test system: Human immunodeficiency virus 1; assay: Antiviral activity against wild-type HIV1 NL4-3 infected in human TZM-bl cells treated with compound assessed as reduction in viral replication after 48 hrs by bright Glo-luciferase reporter gene assay based monocycle assay; conditions: Human immunodeficiency virus 1, NL4-3
[7] = test system: Human immunodeficiency virus 1; assay: Selectivity ratio of IC50 for HIV1 7400 harboring nucleoside reverse transcriptase M41L/D67N/M184V/L210W/T215Y mutant infected in human MT2 cells to IC50 for HIV1 NL4-3 infected in human MT2 cells; type: functional; outline: as §3
[8] = test system: Human immunodeficiency virus 1; assay: Selectivity ratio of IC50 for HIV1 11845 harboring integrase 140S/148H double mutant mutant infected in human MT2 cells to IC50 for HIV1 NL4-3 infected in human MT2 cells; type: functional; outline: as §3
[9] = test system: Human immunodeficiency virus 1; assay: Selectivity ratio of IC50 for HIV1 12229 harboring non-nucleoside reverse transcriptase L100I/K103N/H221Y mutant infected in human MT2 cells to IC50 for HIV1 NL4-3 infected in human MT2 cells; type: functional; outline: as §3
[10] = test system: Human immunodeficiency virus 1; assay: as §1, with “11845” for “12231”, “integrase 140S/148H double” for “non-nucleoside reverse transcriptase 103N/179F/181C”; type: functional, organism-based; conditions: Human immunodeficiency virus 1, 11845; outline: as §2
[11] = Cytotoxicity against human PBMC cells assessed as reduction in cell viability after 7 days by MTS assay; type: cell-based; conditions: read-out: TD50
Outline: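 Cytotoxicity in peripheral blood mononuclear cells by MTS assay, giving TD50. Only compounds that met the BiCycle IC50 ≤ 5 μM criterion and were positive in the NC inhibition assay were tested.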

[12] = test system: Human immunodeficiency virus 1; assay: Selectivity ratio of IC50 for HIV1 12231 harboring non-nucleoside reverse transcriptase 103N/179F/181C mutant infected in human MT2 cells to IC50 for HIV1 NL4-3 infected in human MT2 cells; type: functional; outline: as §3
[13] = test system: Human immunodeficiency virus 1; assay: Selectivity ratio of IC50 for HIV1 7401 harboring nucleoside reverse transcriptase M41L/E44D/D67N/T69D/M184V/L210W/T215Y mutant infected in human MT2 cells to IC50 for HIV1 NL4-3 infected in human MT2 cells; type: functional; outline: as §3
[14] = Inhibition of synthesized Nucleocapsid protein (11 to 55 residues) assessed as reduction in NC-induced cTAR DNA destabilization pre-treated with cTAR and Nucleocapsid (11-55) for 15 mins followed by compound addition at 10 uM by spectroflurometry relative to control
Outline: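 NC chaperone inhibition assay: fluorescence monitoring of NC-induced destabilization of cTAR DNA labelled with Alexa488 at the 5′ end and Dabcyl quencher at the 3′ end. Compound is tested at 10 μM.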

[15] = test system: Human immunodeficiency virus 1; assay: as §1, with “12229” for “12231”, “L100I/K103N/H221Y” for “103N/179F/181C”; type: functional, organism-based; conditions: Human immunodeficiency virus 1, 12229; outline: as §2
[16] = test system: Human immunodeficiency virus 1; assay: Antiviral activity against wild type HIV1 NL4-3 infected in human TZM-bl cells assessed as reduction in viral replication after 48 hrs by bright Glo-luciferase reporter gene assay based BiCycle assay; type: functional, organism-based; conditions: Human immunodeficiency virus 1, NL4-3, TZM-bl
Outline: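 BiCycle format: MT-2 cells infected with wild-type NL4-3 in the presence of compound dilutions. Virus produced in this first round was then quantified by infecting TZM-bl cells. IC50 was derived from the dose-response data.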

[17] = test system: Human immunodeficiency virus 1; assay: as §1, with “11808” for “12231”, “protease L10F/K20T/V32I/L33F/I54V/G73S/I84V/L89V/L90M” for “non-nucleoside reverse transcriptase 103N/179F/181C”; type: functional, organism-based; conditions: Human immunodeficiency virus 1, 11808; outline: as §2
[18] = Selectivity index, ratio of TD50 for cytotoxicity aginst human PBMC cells to IC50 for antiviral activity against wild type HIV1 NL4-3 infected in human TZM-bl cells assessed as reduction in viral replication after 48 hrs by bright Glo-luciferase reporter gene assay based BiCycle assay; type: toxicity, cell-based; conditions: read-out: Selectivity Index
Outline: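 SI calculated as TD50 from the PBMC MTS assay divided by IC50 from the BiCycle antiviral assay (MT-2 infection followed by TZM-bl read-out).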

[19] = test system: Human immunodeficiency virus 1; assay: as §1, with “7401” for “12231”, “nucleoside” for “non-nucleoside”, “M41L/E44D/D67N/T69D/M184V/L210W/T215Y” for “103N/179F/181C”; type: functional, organism-based; conditions: Human immunodeficiency virus 1, 7401; outline: as §2
[20] = test system: Human immunodeficiency virus 1; assay: Antiviral activity against wild-type HIV1 NL4-3 infected infected in human MT2 cells assessed as reduction in HIV1 extracellular genomic RNA level at 1 uM and measured after 30 hrs post infection by TaqMan probe based RT-PCR analysis; type: functional, organism-based
Outline: (§4)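 MT-2 cells were infected with NL4-3 at MOI 0.1 and incubated with test or reference agents at 20, 5 or 1 μM. Real-time PCR measured integrated HIV-1 DNA and intracellular and extracellular genomic HIV-1 RNA at 30 h post-infection. Levels are expressed as a percentage of the no-drug control culture.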

[21] = test system: Human immunodeficiency virus 1; assay: Antiviral activity against wild-type HIV1 NL4-3 infected infected in human MT2 cells assessed as reduction in HIV1 intracellular genomic RNA level at 1 uM and measured after 30 hrs post infection by TaqMan probe based RT-PCR analysis; type: functional, organism-based; outline: as §4
[22] = test system: Human immunodeficiency virus 1; assay: Antiviral activity against wild-type HIV1 NL4-3 infected infected in human MT2 cells assessed as reduction in HIV1 integrated DNA at 1 uM and measured after 30 hrs post infection by Alu-LTR PCR protocol based method; type: functional, organism-based; outline: as §4

SMILES: Nc1nc(-c2ccc(OCc3cccc(C(=O)NCCNC(=O)c4ccc(COc5ccc(F)cc5-c5csc(N)n5)cc4)c3)cc2)cs1.O=C(O)C(F)(F)F.O=C(O)C(F)(F)F
IC50 [1]: 4 µM
Ratio IC50 [2]: 0.7
IC50 [3]: 2 µM
Ratio IC50 [4]: 1.8
IC50 [5]: 1.1 µM
IC50 [6]: > 50 µM
Ratio IC50 [7]: 1
Ratio IC50 [8]: 2.7
Ratio IC50 [9]: 0.8
IC50 [10]: 3 µM
CC50 at 168 h [11]: > 50 µM
Ratio IC50 [12]: 3.6
Ratio IC50 [13]: 0.5
inhibition [14]: 16%
IC50 [15]: 0.9 µM
IC50 [16]: 1.1 µM
IC50 [17]: 0.8 µM
selectivity ratio at 48 h [18]: > 45
IC50 [19]: 0.6 µM

SMILES: Nc1nc(-c2ccc(C(=O)NCCCNC(=O)c3ccc(COc4ccccc4-c4csc(N)n4)cc3)cc2)cs1
IC50 [6]: 12 µM
inhibition [14]: 15%
IC50 [16]: 15 µM

SMILES: Nc1nc(-c2ccc(OCc3cccc(C(=O)NCCCCNC(=O)c4ccc(COc5ccccc5-c5csc(N)n5)cc4)c3)cc2)cs1
IC50 [6]: 16 µM
CC50 at 168 h [11]: > 100 µM
inhibition [14]: 19%
IC50 [16]: 5 µM
selectivity ratio at 48 h [18]: > 20

SMILES: Nc1ccc(NCCNC(=O)c2ccc(COc3ccccc3-c3csc(N)n3)cc2)nc1.O=C(O)C(F)(F)F.O=C(O)C(F)(F)F.O=C(O)C(F)(F)F
IC50 [1]: 5 µM
Ratio IC50 [2]: 0.8
IC50 [3]: 6 µM
Ratio IC50 [4]: 1.6
IC50 [5]: 1.5 µM
IC50 [6]: > 50 µM
Ratio IC50 [7]: 0.4
Ratio IC50 [8]: 0.6
Ratio IC50 [9]: 3.1
IC50 [10]: 2.3 µM
CC50 at 168 h [11]: 45 µM
Ratio IC50 [12]: 1.3
Ratio IC50 [13]: 0.7
inhibition [14]: 15%
IC50 [15]: 12 µM
IC50 [16]: 3.8 µM
IC50 [17]: 3 µM
selectivity ratio at 48 h [18]: 12
IC50 [19]: 2.7 µM

SMILES: Nc1nc(-c2ccc(OCc3cccc(C(=O)NCCNC(=O)c4ccc(COc5cccc6sc(N)nc56)cc4)c3)cc2)cs1
IC50 [6]: > 50 µM
inhibition [14]: 17%
IC50 [16]: 37 µM

SMILES: Cc1cc(/C=C/C#N)cc(C)c1Nc1ccnc(Nc2ccc(C#N)cc2)n1
Activity [20]: Active
Activity [21]: Active

IC50 [6]: > 100 µM
IC50 [16]: > 100 µM
SMILES: Nc1nc(CC(=O)NCCNC(=O)c2ccc(COc3ccccc3-c3csc(N)n3)cc2)cs1

SMILES: Nc1nc(-c2ccc(OCc3cccc(C(=O)NCCNC(=O)c4ccc(COc5ccccc5-c5coc(N)n5)cc4)c3)cc2)co1
IC50 [6]: > 50 µM
inhibition [14]: 21%
IC50 [16]: 6.2 µM

SMILES: Nc1nc(-c2ccc(OCc3cccc(C(=O)NCCNC(=O)c4ccc(COc5ccccc5-c5csc(N)n5)cc4)c3)cc2)cs1.O=C(O)C(F)(F)F.O=C(O)C(F)(F)F
IC50 [1]: 0.8 µM
Ratio IC50 [2]: 1.3
IC50 [3]: 1.2 µM
Ratio IC50 [4]: 0.9
IC50 [5]: 0.8 µM
IC50 [6]: 5 µM
Ratio IC50 [7]: 0.6
Ratio IC50 [8]: 0.8
Ratio IC50 [9]: 1.7
IC50 [10]: 1 µM
CC50 at 168 h [11]: 30 µM
Ratio IC50 [12]: 0.6
Ratio IC50 [13]: 0.9
inhibition [14]: 24%
IC50 [15]: 2.2 µM
IC50 [16]: 1.3 µM
IC50 [17]: 2.1 µM
selectivity ratio at 48 h [18]: 23
IC50 [19]: 1.2 µM

SMILES: Nc1nc(-c2ccc(OCc3cccc(C(=O)NCCCNC(=O)c4ccc(COc5ccccc5-c5csc(N)n5)cc4)c3)cc2)cs1
IC50 [6]: > 50 µM
inhibition [14]: 16%
IC50 [16]: 12 µM

IC50 [6]: > 100 µM
IC50 [16]: > 100 µM
SMILES: Nc1ccc(NCCNS(=O)(=O)c2ccc(COc3ccccc3-c3csc(N)n3)cc2)nc1

SMILES: Nc1nc(CCc2nc(-c3ccc(COc4ccccc4-c4csc(N)n4)cc3)no2)cs1
IC50 [6]: 35 µM
inhibition [14]: inactive
IC50 [16]: 6 µM

SMILES: Nc1nc(-c2ccc(OCc3cccc(C(=O)N4CCN(C(=O)c5ccc(COc6ccccc6-c6csc(N)n6)cc5)CC4)c3)cc2)cs1
IC50 [6]: > 50 µM
inhibition [14]: 15%
IC50 [16]: 28 µM

SMILES: Nc1nc(-c2ccc(C(=O)NCCNC(=O)c3ccc(COc4ccccc4-c4csc(N)n4)cc3)cc2)cs1
IC50 [6]: 30 µM
inhibition [14]: inactive
IC50 [16]: 5 µM

SMILES: Nc1nc(-c2ccccc2OCc2ccc(C(=O)NCCCNc3ccc([N+](=O)[O-])cn3)cc2)cs1
IC50 [6]: 28 µM
inhibition [14]: 21%
IC50 [16]: 12 µM

IC50 [6]: > 100 µM
IC50 [16]: > 100 µM
SMILES: Nc1nc(-c2ccccc2OCc2ccc(C(=O)NCCN3CCOCC3)cc2)cs1

SMILES: Cc1nnc(C(=O)NC(C)(C)c2nc(C(=O)NCc3ccc(F)cc3)c(O)c(=O)n2C)o1
Activity [22]: Active

SMILES: Nc1nc(CCNC(=O)c2ccc(COc3ccccc3-c3csc(N)n3)cc2)cs1
IC50 [6]: > 50 µM
inhibition [14]: 16%
IC50 [16]: 36 µM

Source: ChEMBL document CHEMBL4433210, “Synthesis and Evaluation of Bifunctional Aminothiazoles as Antiretrovirals Targeting the HIV-1 Nucleocapsid Protein” (ACS Med Chem Lett, 2019)
